Assays:
Type in all cases: functional
Rattus norvegicus [1] = organism: Rattus norvegicus; test: Antiischemic potency was determined at 10 uM for increase in time to contracture by 25% in globally ischemic rat hearts.
Rattus norvegicus [2] = organism: Rattus norvegicus; test: Vasorelaxant potency was determined for inhibition of methoxamine contracted rat aorta.
Procedure, shortened: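 Vasorelaxation was measured in rat aorta precontracted with methoxamine. IC50 is the concentration giving relaxation of the contraction.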

Rattus norvegicus [3] = organism: Rattus norvegicus; test: Antiischemic potency was determined for increase in time to contracture by 25% in globally ischemic rat hearts.
Procedure, shortened: (§1)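 Isolated rat hearts were perfused, then subjected to total global ischemia. Contracture onset was taken as the time for end diastolic pressure to rise 5 mmHg above baseline. EC25 is the concentration that raises time to contracture by 25%.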

[4] = Ratio between Antiischemic potency to Vasorelaxant potency
Procedure, shortened: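 Cardioselectivity was taken as the ratio of two values. The first is the EC25 for a 25% increase in time to contracture, in globally ischemic isolated perfused rat hearts. The second is the IC50 for relaxation of methoxamine-contracted rat aorta.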

Rattus norvegicus [5] = organism: Rattus norvegicus; test: Antiischemic potency for increase in time to contracture by 25% in globally ischemic rat hearts.; procedure, shortened: as §1

CC(C)(C)c1ccc(C#N)cc1NC(=O)Nc1ccccn1
Increase in time to contracture (Rattus norvegicus [1]): 25% | IC50 (Rattus norvegicus [2]): 25.7 µM

CC1(C)CCN(C(=O)Nc2ccccc2)c2cc(C#N)ccc21
EC25 (Rattus norvegicus [3]): 26 µM | IC50 (Rattus norvegicus [2]): 6.7 µM | Ratio [4]: 3.9

N#Cc1ccc(Oc2ccccc2)c(NC(=O)Nc2cccnc2)c1
EC25 (Rattus norvegicus [3]): 2 µM | IC50 (Rattus norvegicus [2]): 1 µM

CC(C)(C)c1ccc(C#N)cc1NC(=O)Nc1ccccc1
EC25 (Rattus norvegicus [3]): 33.8 µM | IC50 (Rattus norvegicus [2]): 1.7 µM | Ratio [4]: 19.9

CC(C)(C)c1ccc(C#N)cc1NC(=O)Nc1ccncc1
Increase in time to contracture (Rattus norvegicus [1]): 14% | IC50 (Rattus norvegicus [2]): 7.8 µM

N#Cc1ccc(-c2ccccc2)c(NC(=O)Nc2cccnc2)c1
EC25 (Rattus norvegicus [3]): 12 µM | IC50 (Rattus norvegicus [2]): 22.8 µM

CC1(C)CN(C(=O)Nc2cccnc2)c2cc(C#N)ccc21
EC25 (Rattus norvegicus [3]): 28.3 µM | IC50 (Rattus norvegicus [2]): 1.5 µM | Ratio [4]: 18.8

CC(C)(C)c1ccc(C#N)cc1NC(=O)Nc1cnccn1
EC25 (Rattus norvegicus [3]): 11.9 µM | IC50 (Rattus norvegicus [2]): 15.3 µM | Ratio [4]: 0.77

Cc1ccc(S(=O)(=O)Nc2ccc(C#N)cc2NC(=O)Nc2cccnc2)cc1
IC50 (Rattus norvegicus [2]): > 100 µM | Inhibition (Rattus norvegicus [5]): 0%

CC(C)(C)c1ccc(C#N)cc1NC(=O)Nc1ccc(Cl)nc1
EC25 (Rattus norvegicus [3]): 19.2 µM | IC50 (Rattus norvegicus [2]): 1.6 µM | Ratio [4]: 12

CC1(C)CC(NC(=O)Nc2ccccc2)c2cc(C#N)ccc21 (centres undefined)
EC25 (Rattus norvegicus [3]): 9.4 µM | IC50 (Rattus norvegicus [2]): 1.3 µM | Ratio [4]: 7.2

CC1(C)Oc2ccc(C#N)cc2[C@@H](/N=C(\NC#N)Nc2ccccc2)[C@@H]1O
EC25 (Rattus norvegicus [3]): 11 µM | IC50 (Rattus norvegicus [2]): 1.4 µM | Ratio [4]: 7.9

CC(C)(C)c1ccc(C#N)cc1NC(=O)Nc1cccnc1
EC25 (Rattus norvegicus [3]): 29.7 µM | Increase in time to contracture (Rattus norvegicus [1]): 25% | IC50 (Rattus norvegicus [2]): 25.7 µM | Ratio [4]: 1.2

CC(C)(C)c1ccc(C#N)cc1NC(=O)Nc1cncnc1
Increase in time to contracture (Rattus norvegicus [1]): 2% | IC50 (Rattus norvegicus [2]): 12.4 µM

CC(C)(C)c1ccc(C#N)cc1/N=C(/NC#N)Nc1cccnc1
Increase in time to contracture (Rattus norvegicus [1]): 16% | IC50 (Rattus norvegicus [2]): 1.2 µM

Source: ChEMBL document CHEMBL1129296, “Cardioselective antiischemic ATP-sensitive potassium channel openers. 4. Structure-activity studies on benzopyranylcyanoguanidines: replacement of the benzopyran portion” (J Med Chem, 1996)
